IDH1 mut inh: inhibitors of IDH1 R132H reductase, primary screen, biochemical, plate reader, single point. diaphorase/resazurin fluorescence, 60 min. 70,000 tested, 0.18% active. Isocitrate dehydrogenase [NADP] cytoplasmic (Homo sapiens), O75874. AID 624101, 2012. inhibition, % at 10 µM; in the data active means inhibition above about 34%; inconclusive means no clear call, values can overlap the other calls; inactive means below about 11%;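 further: 0% = DMSO and 100% = no enzyme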
Target sequence (O75874 whole entry R132H): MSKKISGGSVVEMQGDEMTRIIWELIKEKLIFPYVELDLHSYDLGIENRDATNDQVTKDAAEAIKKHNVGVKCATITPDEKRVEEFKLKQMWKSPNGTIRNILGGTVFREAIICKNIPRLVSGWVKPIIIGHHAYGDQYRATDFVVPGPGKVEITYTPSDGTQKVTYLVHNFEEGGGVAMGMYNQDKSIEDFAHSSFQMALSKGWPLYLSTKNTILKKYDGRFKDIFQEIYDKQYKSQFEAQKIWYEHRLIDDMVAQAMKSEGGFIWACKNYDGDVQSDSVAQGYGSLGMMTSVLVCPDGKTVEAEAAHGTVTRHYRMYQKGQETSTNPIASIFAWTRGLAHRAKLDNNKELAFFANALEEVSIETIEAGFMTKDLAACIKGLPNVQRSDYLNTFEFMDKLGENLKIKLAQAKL
KDM4C inh: inhibitors of GASC-1 (KDM4C) histone demethylase, primary screen, biochemical, single concentration HTS; Lysine-specific demethylase 4C (Homo sapiens), Q9H3R0; GST-KDM4C 2-372, H3K9me3 peptide, LANCE TR-FRET; inhibition, % at 12.5 µM; AID 720574, 2013; 96,000 tested, 0.15% active;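 active means mean replicate inhibition above about 25%, with at least 55% of replicates also reaching it, limit read from the data, passing the limit was not always enough; inconclusive means only one of those two conditions met; inactive means neither condition met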
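Material: N-terminal GST-fused human GASC-1 (KDM4C) fragment, residues 2-372. Input: 10 nM enzyme. Incubation: enzyme reaction 30 min, then detection 60 min, both room temperature. Doses: one test concentration per compound. Read-out basis: inhibition from TR-FRET ratio decrease. Detection: LANCE TR-FRET, excitation 340 nm, emissions 618 and 671 nm.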
T cruzi growth-1: T. cruzi intracellular proliferation inhibitors, primary screen, cell-based, beta-gal Tulahuen parasites, NIH3T3 host, luminescence. T. cruzi beta-gal in NIH3T3, GalScreen luminescence, 90 h. inhibition, % at 8.34 µM. 77,000 tested, 5.9% active;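 active means mean inhibition above about 93%, with at least 55% of replicates each passing it, limit read from the data, passing the limit was not always enough; inconclusive means only one of those two conditions holds; inactive means neither condition holds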
T cruzi growth-2: T. cruzi intracellular proliferation inhibitors, confirmation, cell-based, NIH3T3 host, beta-gal parasite, luminescence, cherry-pick. shares compounds with T cruzi growth-1. T. cruzi beta-gal in NIH3T3, GalScreen luminescence, 90 h. inhibition, % at 8.35 µM. 5,600 tested, 72% active. AID 651739, 2012;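 active means mean replicate inhibition above about 95% and at least 55% of replicates individually reaching it, limit read from the data; inconclusive means only one of the two criteria is met; inactive means neither criterion is met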
T cruzi growth-3: inhibitors of intracellular T. cruzi replication, confirmation, NIH3T3 host cells, beta-gal parasites, cherry-pick, set 2. shares compounds with T cruzi growth-1. T. cruzi beta-gal in NIH3T3, GalScreen luminescence, 90 h. inhibition, % at 2.09 µM. 5,600 tested, 21% active. AID 651740, 2012;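 active means mean inhibition above about 95%, with at least 55% of replicates also reaching it, limit read from the data; inconclusive means meets just one of the two conditions; inactive means meets neither condition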;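 further: plate controls were neutral control median for no effect and positive control median for full effect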
NIH3T3 tox: cytotoxicity in mouse NIH/3T3 fibroblasts, confirmation, cytotoxicity control for T. cruzi proliferation inhibitor project, cell-based, cherry-pick, single point | NIH/3T3 viability, CellTiter-Glo ATP luminescence, 90 h | cytotoxicity (signal decrease), % at 8.35 µM | 5,600 tested, 14% active | shares compounds with T cruzi growth-1 | AID 651742, 2012;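 active means mean signal decrease across replicates above about 35% based on untreated-well scatter, with enough replicates individually passing, limit read from the data; inconclusive means no rule stated though some were filed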;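 further: 0% = median of neutral control wells and 100% = median of positive control wells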
3T3 cytotox 2: NIH/3T3 fibroblast cytotoxicity, confirmation, cytotoxicity control, cell-based, cherry-pick, single point, set 2 | shares compounds with T cruzi growth-1 | NIH/3T3 viability, CellTiter-Glo ATP luminescence, 90 h | inhibition, % at 24.9 µM | 5,600 tested, 56% active | AID 651744, 2012;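 active means mean loss of cell viability signal at or above a set limit, and enough replicates individually reaching it; inconclusive means meets only the mean limit or only the replicate share; inactive means meets neither condition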;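 further: 0% = median of neutral control wells and 100% = median of positive control wells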
Numbers without * were called inactive. Many of the other results were omitted from the sample, so hits are more common in it than they were.

What do the screens show for `COc1ccc(C#Cc2ccc([C@H]3[C@H]4CN(S(=O)(=O)c5ccccc5)CCCCN4[C@H]3CO)cc2)cc1`?
KDM4C inh: -1.4; T cruzi growth-1: 106.9*; T cruzi growth-2: 110.7*; T cruzi growth-3: 99.1*; NIH3T3 tox: 3.5; 3T3 cytotox 2: 51.9*

Results for COc1ccc(NC(=O)C(C)Oc2cc(C)c(Cl)c(C)c2)c([N+](=O)[O-])c1 (configuration not stated) ?
IDH1 mut inh: -0.4

What do the screens show for `CCNS(=O)(=O)c1ccc(NC(=O)c2cc(-c3ccccn3)nc3c(C)c(C)ccc23)cc1`?
IDH1 mut inh: 0.2

Results for COc1ccccc1C#Cc1ccc([C@H]2[C@H]3CN(S(C)(=O)=O)CCCCN3[C@H]2CO)cc1 ?
KDM4C inh: 0.9; T cruzi growth-1: 74.7

Results for COc1ccc(NC(=O)N2CCCCN3[C@H](CO)[C@H](c4ccc(C5=CCCC5)cc4)[C@@H]3C2)cc1 ?
T cruzi growth-1: 117.4*; T cruzi growth-2: 95.9*; T cruzi growth-3: 106.5*; NIH3T3 tox: 0.8; 3T3 cytotox 2: inconclusive

What do the screens show for `OC[C@@H]1[C@@H](c2ccc(-c3cccnc3)cc2)[C@H]2CN(CC3CC3)CCCCN12`?
KDM4C inh: -0.7; T cruzi growth-1: 44.2

What do the screens show for `OC(CNCc1ccc(Cl)cc1Cl)Cn1c(-c2ccc(F)cc2)cc2ccccc21` (configuration not stated)?
IDH1 mut inh: 0.3

Results for CCOc1ccc(NC(=O)Cn2cc(C(=O)OC)c3ccccc32)cc1 ?
IDH1 mut inh: 0.5

Results for Cc1ccc(OCC(=O)Nc2ccccc2N2CCN(S(C)(=O)=O)CC2)cc1 ?
IDH1 mut inh: -0.4

What do the screens show for `C[C@@H]1CN([C@@H](C)CO)S(=O)(=O)c2ccc(C#Cc3ccccc3)cc2O[C@@H]1CN(C)C(=O)Nc1ccc2c(c1)OCO2`?
IDH1 mut inh: -0.6; KDM4C inh: 9.3; T cruzi growth-1: 130.7*; T cruzi growth-2: 106.9*; T cruzi growth-3: inconclusive; NIH3T3 tox: 19.6; 3T3 cytotox 2: 30.0*

Results for C[C@@H]1CN([C@@H](C)CO)C(=O)c2cccc(NC(=O)Nc3ccc(C(F)(F)F)cc3)c2O[C@H]1CN(C)Cc1ccc(Oc2ccccc2)cc1 ?
IDH1 mut inh: -1.2; KDM4C inh: 0.4; T cruzi growth-1: 125.6*; T cruzi growth-2: 108.6*; T cruzi growth-3: 101.8*; NIH3T3 tox: -0.8; 3T3 cytotox 2: 99.1*

Results for COCC(=O)Nc1ccc2c(c1)[C@@H]1C[C@H](CC(=O)NCc3ccccc3)O[C@@H](CO)[C@@H]1O2 ?
KDM4C inh: -1.1

How did O=C(Nc1ccc(-c2ccccc2)cc1)[C@H]1[C@H](CO)[C@H]2Cn3c(cccc3=O)[C@@H]1N2Cc1ccncc1 do in these assays?
KDM4C inh: -2.5; T cruzi growth-1: -37.4

Results for C[C@@H]1CN([C@H](C)CO)C(=O)c2cccc(NC(=O)Nc3ccc(C(F)(F)F)cc3)c2O[C@H]1CN(C)Cc1ccc(Oc2ccccc2)cc1 ?
IDH1 mut inh: -0.6; KDM4C inh: -0.6; T cruzi growth-1: 121.0*; T cruzi growth-2: inconclusive; T cruzi growth-3: 91.2; NIH3T3 tox: -4.0; 3T3 cytotox 2: 104.3*

How did OCCN(CCO)Cc1ccc(Cl)cc1 do in these assays?
IDH1 mut inh: -0.2

How did CC(C)(C)NC(=O)CSc1nnc(-c2ccccc2Cl)n1-c1ccccc1 do in these assays?
IDH1 mut inh: 0.1

Assay outcomes deposited in PubChem BioAssay by Broad Institute.
